# Measurements from ChEMBL document CHEMBL1154842, “Synthesis, radiolabeling, and biological evaluation of (R)- and (S)-2-amino-3-[(18)F]fluoro-2-methylpropanoic acid (FAMP) and (R)- and (S)-3-[(18)F]fluoro-2-methyl-2-N-(methylamino)propanoic acid (NMeFAMP) as potential PET radioligands for imaging brain tumors” (J Med Chem, 2010).
# Columns and labels:
# [1] = system: 9L; test: Cellular uptake in rat 9L cells at 5 uCi measured […] by gamma counting; type: ADME, cell-based
# How it was run: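 9L rat gliosarcoma cells, grown in DMEM with 10% FCS, were trypsinised and washed in HBSS. About 5×10^5 cells were exposed to 5 μCi tracer in amino-acid-free HBSS for 30 min at 37 °C, 5% CO2, then centrifuged and rinsed twice with ice-cold HBSS. Cells were gamma-counted and decay-corrected, with uptake reported as % of initial dose per 5×10^5 cells ± SD, n=3.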
# [2] = system: 9L; test: Cellular uptake in rat 9L cells at 5 uCi measured […] by gamma counting in presence of system L transport inhibitor BCH; type: ADME, cell-based
# How it was run: (§1)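 9L rat gliosarcoma cells (DMEM, 10% FCS, 37 °C, 5% CO2) were trypsinised and washed in HBSS. About 5×10^5 cells took up 5 μCi tracer for 30 min in 0.1 mL amino acid-free HBSS, with inhibitor at 10 mM final (ACS: 3.3 mM each of alanine, cysteine, serine). Cells were spun and rinsed twice with ice-cold HBSS, then gamma counted with decay correction. Triplicates; uptake is % ID per 5×10^5 cells.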
# [3] = system: 9L; test: Cellular uptake in rat 9L cells assessed as inhibition of uptake at 5 uCi measured […] by gamma counting in presence of system L transport inhibitor BCH relative to control; type: ADME, cell-based; parameters: scale not given: the % may be the effect or the level left
# How it was run: (§2)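 9L rat gliosarcoma cells, grown in DMEM with 10% FCS, were trypsinised and washed in HBSS. About 5×10^5 cells were incubated with 5 μCi tracer in amino-acid-free HBSS for 30 min at 37 °C, with or without 10 mM final BCH, MeAIB or ACS (3.3 mM each Ala/Cys/Ser). Cells were washed cold, gamma-counted and decay-corrected. Inhibition is percent of control; triplicates, one-way ANOVA.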
# [4] = system: 9L; test: Cellular uptake in rat 9L cells at 5 uCi measured […] by gamma counting in presence of system A transport inhibitor MeAIB; type: ADME, cell-based; how it was run: as §1
# [5] = system: 9L; test: Cellular uptake in rat 9L cells assessed as inhibition of uptake at 5 uCi measured […] by gamma counting in presence of system A transport inhibitor MeAIB relative to control; type: ADME, cell-based; parameters: scale not given: the % may be the effect or the level left; how it was run: as §2
# [6] = system: 9L; test: Cellular uptake in rat 9L cells assessed as inhibition of uptake at 5 uCi measured […] by gamma counting in presence of system ASC transport inhibitor ACS relative to control; type: ADME, cell-based; parameters: scale not given: the % may be the effect or the level left; how it was run: as §2
# [7] = system: 9L; test: Cellular uptake in rat 9L cells at 5 uCi measured per 0.5 million cells by gamma counting in presence of system ASC transport inhibitor ACS
# [8] = rat, in vivo, iv, 1 h
# [9] = rat, in vivo, iv, 1 h; remark: listed apart in the source
# [10] = Ratio of drug level from tumor to brain of Fischer 344 rat bearing rat 9L cells at 20 uCi, iv after 60 mins; conditions: in vivo, 1 h
Drug uptake [8] [% ID/g],Drug uptake [9] [% ID/g],Ratio [10],Structure (SMILES),Drug uptake [1] [%ID],Drug uptake [2] [%ID],Activity [3] [%],Drug uptake [4] [%ID],Activity [5] [%],Activity [6] [%],Drug uptake [7] [%ID]
–,–,–,CN[C@](C)(CF)C(=O)O.Cl,3.87,2.76,29,0.82,79,58,1.62
0.26,–,–,N[C@]1(C(=O)O)C[C@@H]([18F])C1 [FLUCICLOVINE F18],–,–,–,–,–,–,–
–,–,–,C[C@@](N)(CF)C(=O)O.Cl,4.77,1.21,75,3.29,31,72,1.33
–,–,–,C[C@](N)(CF)C(=O)O.Cl,13.06,4.27,67,5.51,58,87,1.7
1.3,1.05,0.8,OC[C@H]1O[C@@H](O)[C@H]([18F])[C@@H](O)[C@@H]1O [FLUDEOXYGLUCOSE-F18],–,–,–,–,–,–,–
–,–,–,CN[C@@](C)(CF)C(=O)O.Cl,7.08,3.26,54,0.6,92,89,0.75
